The values below come from article PMC10692362 (Acta Pharmaceutica Sinica. B, 2023).

In one test the target is T1, human ERα LBD (Homo sapiens, UniProt P03372).
T1 sequence (P03372 311-547 limits assumed): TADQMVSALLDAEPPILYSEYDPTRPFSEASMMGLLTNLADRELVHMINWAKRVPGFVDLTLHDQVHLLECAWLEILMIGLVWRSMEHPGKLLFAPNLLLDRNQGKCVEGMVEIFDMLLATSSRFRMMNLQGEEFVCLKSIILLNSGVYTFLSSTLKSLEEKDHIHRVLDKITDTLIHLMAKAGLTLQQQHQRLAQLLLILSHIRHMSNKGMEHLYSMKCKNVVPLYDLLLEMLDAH
As to the kind of experiment: Competitive fluorescence polarization binding assay, ERα.

In another test the test system is T-47D^D538G cells. The experiment in a line: Cell viability assay. Type of test: cell-based, human. Particulars: Homo sapiens, 72 h, read-out: T-47D^D538G IC50.
The next test addresses T2, ERα C530S mutant (Homo sapiens, UniProt P03372, C530S).
T2 sequence (P03372 1-595 C530S): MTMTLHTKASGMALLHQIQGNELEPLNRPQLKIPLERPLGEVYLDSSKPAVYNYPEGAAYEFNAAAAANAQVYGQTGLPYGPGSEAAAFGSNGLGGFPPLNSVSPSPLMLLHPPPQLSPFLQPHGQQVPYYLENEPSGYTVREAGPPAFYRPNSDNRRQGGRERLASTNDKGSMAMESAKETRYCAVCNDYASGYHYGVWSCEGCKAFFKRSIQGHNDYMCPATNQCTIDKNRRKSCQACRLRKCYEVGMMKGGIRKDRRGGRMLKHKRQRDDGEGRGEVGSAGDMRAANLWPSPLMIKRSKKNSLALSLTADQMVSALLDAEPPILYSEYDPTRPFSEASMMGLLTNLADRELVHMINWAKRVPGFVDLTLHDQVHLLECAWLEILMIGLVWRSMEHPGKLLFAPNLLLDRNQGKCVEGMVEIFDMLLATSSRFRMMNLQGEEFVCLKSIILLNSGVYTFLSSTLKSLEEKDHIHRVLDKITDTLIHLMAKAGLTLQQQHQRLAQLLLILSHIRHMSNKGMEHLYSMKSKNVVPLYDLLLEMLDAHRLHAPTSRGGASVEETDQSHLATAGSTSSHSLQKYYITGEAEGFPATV
The experiment in a line: Immunoblot analysis of ERα C530S mutant protein in HEK-293T cells. Format: cell-based. Particulars: HEK-293T^C530S cells, compared with wild type. The method, boiled down:
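HEK-293T cells transfected with a plasmid carrying the single C530→S530 ERα point mutation, then treated with test compound. Cells lysed in RIPA buffer; proteins separated by SDS-PAGE and transferred to PVDF. Membranes blocked with 5% skim milk, probed overnight with rabbit anti-ERα and mouse anti-β-actin (loading control), then goat anti-rabbit secondary for 1 h. Developed by ECL.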

Another test deals with ERα. As to the kind of experiment: Immunoblot analysis of ERα degradation across ERα^WT and ERα^MUT BC cell lines. Type of test: cell-based, human. Conditions: 5 μmol/L 29c with 10 μmol/L MG-132.

Several values for one entry are separate records, joined by “and”; a condition that tells them apart may be missing. Identical values can stand only once.

For `CC(C)=CC(=O)Nc1ccc(C2=C(c3ccc(O)cc3)C3OC2CC3S(=O)(=O)N(CC(F)(F)F)c2ccc(O)cc2)cc1` (stereo not drawn) [Compound 29c, N-(4-(3-(4-Hydroxyphenyl)-5-(N-(4-hydroxyphenyl)-N-(2,2,2-trifluoroethyl)sulfamoyl)-7-oxabicyclo[2.2.1]hept-2-en-2-yl)phenyl)-3-methylbut-2-enamide], the Ki on human ERα LBD stood at 0.09 nM. Besides, the “RBA ERα” value at human ERα LBD (IC50 estradiol/IC50 compound × 100, estradiol = 100%) is 30.44% and 30.44 ± 1.13%. The α/β ratio at human ERα LBD (ratio of RBA ERα to RBA ERβ) turned out to be 49.90. Also, the concentration for half-maximal inhibition (IC50) in the test on T-47D^D538G cells was found to be 1910 ± 180 nM. Further, the “ERα C530S degradation ability” value at ERα C530S mutant is recorded as “decreased”. In the test on ERα, the “ERα degradation with proteasome inhibitor” value is “lost its ability to degrade ERα”.
